Assay outcomes deposited in PubChem BioAssay by several laboratories.
Sampled rows, rich in hits. Any-hit rate of the full collection: about 1.8%.
TDP2 inh = blocks human TDP2 phosphodiesterase activity; inhibition, % at 12.8 µM; O95551; recombinant TDP2, T5PNP hydrolysis, p-nitrophenol absorbance 415 nm; 370,000 tested, 0.34% active;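 active = inhibition above the mean of all tested compounds plus 3 SD, set per campaign, cut at about 25% in these data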;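 note: 0% = DMSO with enzyme and 100% = buffer with substrate but no TDP2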
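System – recombinant human TDP2 · Amount – 120 nM TDP2 per well · Buffer or medium – Mg2+-containing Tris-HCl buffer, pH 7.5 · Reagent – T5PNP substrate, 5 mM · Dosing – 12.8 µM single point, 1% DMSO · Incubation – 2 h at 37 °C · Measured by – epi absorbance · Read-out basis – percent inhibition · Benchmarks – high control without enzyme, low control DMSO plus TDP2 · Repeats – singlicate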
LEDGF integ inh = blocks HIV-1 LEDGF/p75-dependent DNA integration | AID 743269 | TR-FRET IN-LEDGF/p75 DNA integration, Eu/Cy5 | 370,000 tested, 0.64% active | inhibition, % at 3.7 µM;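 active = inhibition above the screen-wide mean plus 3 SD, cut at about 13% in these data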;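 note: signal is the Cy5 over europium emission ratio at 671 and 618 nm; 0% = plate median of compound wells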
MBD2 inh = MBD2-methylated oligo binding inhibition; Q9UBB5; TR-FRET, MBD2 binding to methylated oligonucleotide; inhibition, % at 4.4 µM; 370,000 tested, 0.31% active; in the data active = inhibition above about 13%
NSD2 HMT inh = inhibitors of human histone methyltransferase NSD2. AID 743445. O96028. NSD2 peptide methylation, AlphaScreen, 120 min. 310,000 tested, 0.54% active. inhibition, % at 12.5 µM; in the data active = inhibition above about 50%
Casp6 inh = inhibitors of human caspase-6; inhibition, % at 12.5 µM; purified caspase-6, Z-VEID-R110 cleavage fluorescence; P55212; 350,000 tested, 0.53% active;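 active = mean inhibition across replicates at least about 35%, with every replicate also reaching that limit, limit read from the data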;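 note: 0% = median of neutral control wells and 100% = no fluorescence left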
UHRF1 binding = human UHRF1 methylated DNA binding inhibitors; UHRF1 binding to methylated oligo, TR-FRET; inhibition, % at 4.4 µM; 370,000 tested, 0.75% active; AID 687016; in the data active = inhibition above about 21%;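 note: UHRF1 SRA domain binding a hemimethylated CpG hairpin DNA probe; 0% = median of test compound wells and 100% = reference inhibitor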
Target sequence (Q96T88 whole entry, looked up, the tested form may be a part): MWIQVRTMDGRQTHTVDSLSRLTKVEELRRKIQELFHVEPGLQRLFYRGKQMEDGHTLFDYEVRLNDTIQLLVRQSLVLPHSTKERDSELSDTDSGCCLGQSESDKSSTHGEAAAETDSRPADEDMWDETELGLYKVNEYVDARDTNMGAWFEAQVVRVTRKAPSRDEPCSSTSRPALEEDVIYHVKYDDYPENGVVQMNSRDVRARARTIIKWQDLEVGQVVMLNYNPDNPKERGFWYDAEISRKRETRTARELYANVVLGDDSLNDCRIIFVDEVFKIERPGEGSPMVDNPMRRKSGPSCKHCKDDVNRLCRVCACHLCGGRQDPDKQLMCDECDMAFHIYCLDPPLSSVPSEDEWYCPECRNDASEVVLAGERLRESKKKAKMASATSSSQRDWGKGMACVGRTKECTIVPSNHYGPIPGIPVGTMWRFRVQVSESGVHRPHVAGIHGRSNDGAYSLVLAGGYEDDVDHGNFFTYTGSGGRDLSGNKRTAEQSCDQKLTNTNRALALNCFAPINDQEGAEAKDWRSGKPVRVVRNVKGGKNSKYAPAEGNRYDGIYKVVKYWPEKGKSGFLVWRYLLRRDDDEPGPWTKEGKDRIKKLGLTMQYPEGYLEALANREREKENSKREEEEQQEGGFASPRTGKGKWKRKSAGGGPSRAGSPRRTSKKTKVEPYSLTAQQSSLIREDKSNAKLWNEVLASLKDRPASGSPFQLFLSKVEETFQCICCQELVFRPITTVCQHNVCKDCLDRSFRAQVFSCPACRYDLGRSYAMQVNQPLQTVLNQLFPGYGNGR
The depositor's hits bear a star; nt = no result given.

SMILES	TDP2 inh	LEDGF integ inh	MBD2 inh	NSD2 HMT inh	Casp6 inh	UHRF1 binding
COCc1cc(N2CCN(C(=O)OC(C)(C)C)C[C@H]2C)ccc1N1CC[C@H](O)C1	2	5	-5	nt	10	-5
CCN1[C@@H]2c3ccc(C4=CCCCC4)c(=O)n3C[C@H]1[C@H](CO)[C@H]2C(=O)N1CCc2ccccc2C1	nt	nt	nt	nt	2	nt
CCNc1nc(NCC)nc(N/N=C/c2ccccc2)n1	-7	2	0	-1	-2	1
O=C(N/N=C/c1ccc(Cl)cc1)C(=O)N1CCCCCC1	12	0	0	-1	-4	27*
CC1CC(C)CN(C(=O)c2cc3cc(Br)cc(Br)c3o2)C1 (centres undefined)	-17	-6	3	-1	-1	47*
Clc1ccc2c(SCC3CO3)c3ccccc3nc2c1 (centres undefined)	5	-4	-1	0	-4	72*
Cc1ccc(S(=O)(=O)N(C)C[C@@H]2Oc3ccc(NC(=O)CCC(F)(F)F)cc3CC(=O)N([C@H](C)CO)C[C@@H]2C)cc1	nt	nt	nt	nt	-1	nt
CC1CC(C)CN(S(=O)(=O)N2CCCC(C(=O)NCc3ccccc3Cl)C2)C1 (centres undefined)	-10	1	10	-1	2	22*
C[C@@H]1CN([C@@H](C)CO)C(=O)c2cc(C3=CCCCC3)cnc2O[C@@H]1CN(C)Cc1ccncc1	nt	nt	nt	nt	2	nt
Cc1noc(C)c1S(=O)(=O)Nc1ccc(C(=O)NC2CCCCC2C)cc1 (centres undefined)	8	-1	-3	-1	nt	-2
CN(c1ncc(C(F)(F)F)cc1Cl)N1C(=O)c2cccc([N+](=O)[O-])c2C1=O	-14	4	1	-4	2	23*
O=C(Nc1ccc(F)cc1)N[C@H]1CC[C@@H](CCNC(=O)c2ccccc2F)O[C@@H]1CO	nt	nt	nt	nt	2	nt
CCOC(=O)c1[nH]c(=O)[nH]c1CSc1nc(C)cc(C)n1	4	-4	-6	2	nt	0
CCCC(=O)N1CCCC1(C)C(=O)Nc1ccc(C)c(C)c1 (centres undefined)	5	-1	5	-3	3	0
O=C(O)c1cn(-c2ccc(F)cc2)c2cc(Cl)c(F)cc2c1=O	7	3	-1	-3	-1	28*
Cc1ccc(NC(=S)NCC2CCN(C(C)c3ccccc3)C2)cc1C (centres undefined)	0	1	1	8	-15	23*
N=C1CCCN1CC(=O)c1ccc(Br)cc1	5	0	6	-1	nt	22*
Cc1cc(Br)cn2c(Cc3ccccc3C(F)(F)F)c(-c3ccccc3)nc12	3	-1	-1	nt	-2	7
Cc1ccccc1N1CC(=O)N(c2ccccc2C)CC1=O	-7	-7	-2	-3	nt	-2
CCNc1nc(NCC)nc(N/N=C/c2ccc(OC)cc2)n1	-3	-1	3	12	-3	53*
O=C(O)c1cc(S(=O)(=O)Nc2ccc3oc(=O)sc3c2)ccc1O	0	16*	1	nt	nt	2
O=C(C1CCCCC1)N1CC2(C1)[C@@H](c1ccccc1)[C@@H](CO)N2C(=O)NC1CCCC1	nt	nt	nt	nt	1	nt
CC(C)C(C(=O)NC1CCCC1)N(CC1CCCO1)C(=O)CNS(=O)(=O)c1ccc(F)cc1 (centres undefined)	4	2	-3	nt	2	28*
COCC(=O)Nc1ccc2c(c1)C(=O)N(C)C[C@@H](OC)[C@@H](C)CN(C(=O)c1ccccc1F)[C@H](C)CO2	nt	nt	nt	nt	3	nt
Cc1ccccc1SC1CCN(C(=O)C2CCC(=O)N(C3CC3)C2)CC1 (centres undefined)	-6	-7	-8	-4	-3	-3
SMILES	TDP2 inh	LEDGF integ inh	MBD2 inh	NSD2 HMT inh	Casp6 inh	UHRF1 binding
O=C(N/N=C/c1ccc([N+](=O)[O-])o1)c1ccccc1NS(=O)(=O)c1cccs1	-9	6	-2	nt	40*	-5
CCC[C@@H](CN1CCC[C@H]1CN1C(N)=NC[C@@H]1Cc1ccccc1)N1C[C@@H](Cc2ccccc2)N(CCc2ccc(Cl)c(Cl)c2)C1=N	4	1	-4	nt	45*	2
CCCCNS(=O)(=O)c1cc(-c2nn(C)c(=O)c3ccccc23)ccc1C	14	1	3	-2	36*	1
CC(C)(C)c1ccc(CC(=O)N2CCC2(C)C(=O)Nc2cccc3cccnc23)cc1 (centres undefined)	-2	-1	-1	1	0	0
COc1cccc(CC(=O)OCC(=O)NC2(C#N)CCCCC2)c1	1	-4	4	-2	1	46*
OCCN(CCO)CC(O)COc1ccc2c(c1)OCO2 (centres undefined)	-4	-2	0	0	nt	67*
CCCN(C(=O)c1ccc2c(SCC(=O)O)c3c(nc2c1)CCC3)c1cccc(C)c1	-11	3	-7	18	65*	-3
COc1ccccc1-c1ccc2n(c1=O)C[C@@H]1[C@@H](CO)[C@H](C(=O)N[C@H](C)c3ccccc3)[C@H]2N1C	nt	nt	nt	nt	1	nt
O=C(c1cccnc1)N1C[C@H]2[C@@H](c3ccccc31)[C@@H](CO)N2C(=O)C1CCCCC1	nt	nt	nt	nt	2	nt
CCCN1[C@@H]2c3ccc(-c4ccc(OC)cc4)c(=O)n3C[C@H]1[C@H](CO)[C@H]2C(=O)NCC	nt	nt	nt	nt	3	nt
C[C@@H]1CN([C@@H](C)CO)C(=O)c2cc(C#Cc3cccc(F)c3)cnc2O[C@H]1CN(C)Cc1ccccn1	nt	nt	nt	nt	-2	nt
O=C(Cn1c(=O)n(Cc2ccco2)c(=O)c2c3c(sc21)CCCC3)Nc1ccccc1	1	3	5	-1	nt	3
C[C@H]1CN([C@@H](C)CO)C(=O)c2cc(C#CCc3ccccc3)cnc2O[C@H]1CN(C)Cc1ccccc1	nt	nt	nt	nt	0	nt
COC(=O)c1c(C)oc2c1cc(NS(=O)(=O)c1ccc(C(=O)O)cc1)c1ccccc12	1	4	5	nt	42*	1
C[C@@H]1CN([C@H](C)CO)C(=O)c2cc(NC(=O)Cn3cnnn3)ccc2O[C@H]1CN(C)C(=O)Nc1cccc2ccccc12	nt	nt	nt	nt	1	nt
COc1cccc(S(=O)(=O)N(C)C[C@H]2Oc3cc(C4=CCCC4)ccc3S(=O)(=O)N([C@H](C)CO)C[C@@H]2C)c1	nt	nt	nt	nt	-4	nt
C[C@@H]1CN([C@H](C)CO)C(=O)c2cc(/C=C/c3ccccc3)cnc2O[C@@H]1CN(C)C(=O)c1ccc2c(c1)OCO2	nt	nt	nt	nt	1	nt
CC(C)C[C@@H](CN1CCC[C@@H]1CN1C(=O)C(=O)NC[C@@H]1Cc1ccccc1)N1C[C@H](Cc2ccccc2)N(CC2CCCCC2)C(=O)C1=O	2	-3	4	nt	2	54*
CC[C@@]1(C(=O)OC)N[C@H](CN(C)C(=O)Nc2ccc(C(F)(F)F)cc2)[C@@H]2C(=O)N(C)C(=O)[C@@H]21	0	-4	6	nt	4	22*
CC1CCN(S(=O)(=O)c2ccc3c(c2)N(CC(=O)NCc2cccnc2)C(=O)CS3)CC1	6	1	8	-1	1	22*
O=C(Nc1ccc2c(c1)OCO2)C1Cc2c(-c3ccc4c(c3)OCO4)ccnc2O1 (centres undefined)	-5	4	-5	7	65*	-4
CCCCNc1nc(NCc2ccccc2)nc2ccccc12	-7	3	9	nt	44*	11
Cc1ccc(NC(=S)N2CCN(c3ccccc3F)CC2)c(C)c1	1	-1	3	-1	19	24*
